Bioassay records from PubChem BioAssay.
An excerpt weighted towards active compounds, which were near 9.2% of everything screened.
PTEN del growth – PTEN-deleted cell growth suppression; HCT116 PTEN-null viability, CellTiter-Glo, 60 h; active compounds read low; viability, % at 10 µM; 140,000 tested, 1.2% active; AID 827;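 active = viability at or below a set limit, 4 SD under the median of all tested compounds, cut at about 3.7% in these data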;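 also: PTEN knockout HCT116 line with beta catenin targeted HCT116 as companion control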
Dynein cargo inh – dynein cargo transport inhibition. z-score, hits read low. 220,000 tested, 0.47% active. AID 1381. 3617.4 mouse cells, GR-EGFP nuclear translocation imaging; test concentration mostly 20 µM; stimulated with dexamethasone, 1 µM; active compounds read low;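 active = plate z-score of nuclear minus cytoplasmic receptor signal below a set negative limit, without overly bright fluorescence or cell loss, cut at about -3.5 in these data, passing the limit was not always enough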;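 also: z-score of nuclear minus cytoplasmic ring GR-EGFP intensity difference per well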
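Buffer or medium: Induction medium lacking tetracycline, stripped serum | Also added: Dexamethasone agonist, 1.0 µM final, for 30 min | Timing: 48 h induction, 1 h compound, 30 min dex at 37 °C | Detection: Formaldehyde fixation, Hoechst nuclear stain, 10x automated fluorescence imaging | Measure: Nuclear versus cytoplasmic GR-EGFP signal, averaged per well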
L major viab – Leishmania major promastigote growth inhibition; Leishmania major promastigotes, resazurin fluorescence viability; inhibition, % at 10 µM; 200,000 tested, 9% active; in the data active = inhibition above about 50%;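 also: promastigotes grown with compound for 44 hours at 28 °C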
Autophagy HCS – modulators of autophagy. MEF GFP-LC3 puncta imaging; test concentration mostly 10 µM. calls only at 10 µM (by protocol). 190,000 tested, 0.98% active;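 active = percentage of spot-positive cells more than 3 SD above its plate mean, without a fluorescence outlier flag or 80% toxicity; inconclusive = no clear call, values can overlap the other calls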
HCT116 bCat-KO – beta-catenin-lacking colon tumor cell growth suppression; HCT116 beta-catenin knockout viability, CellTiter-Glo, 60 h; active compounds read low; viability, % at 10 µM; 140,000 tested, 1.5% active;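 active = viability at or under a set limit, the compound median less 4 SD, cut at about 6% in these data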
Of the large screens only hits and unclear results are named; the others gave an inactive call.

O=c1[nH]c(=O)n(CCC2=CCCCC2)c(O)c1/C=N/N1CCOCC1	none (no result: PTEN del growth, L major viab, Autophagy HCS, HCT116 bCat-KO)
O=C(c1n[nH]c(=O)c2ccccc12)N1CCC2(CC1)OCCO2	none (no result: PTEN del growth, HCT116 bCat-KO)
CCOC(=O)C1(CCCc2ccccc2)CCN(C2CCCC2)CC1	L major viab 71 (no result: PTEN del growth, HCT116 bCat-KO)
COCCNC(=O)c1ccc(N2CC3CC(C2)c2cccc(=O)n2C3)c([N+](=O)[O-])c1 (stereo not drawn)	none (no result: PTEN del growth, HCT116 bCat-KO)
COc1cccc(CN2CCCCC2c2cccnc2)c1 (stereo not drawn)	L major viab 72 (no result: PTEN del growth)
O=C(c1ccccc1F)c1cn(CC(=O)N2CCCC2)c2ccccc12	none
COc1cc(/C=N/NP(=S)(c2ccccc2)c2ccccc2)ccc1O	L major viab 81
CC(NCc1cccc(Cl)c1Cl)C(O)c1ccccc1 (stereo not drawn)	none
COc1ccc(NC(=O)c2cc([N+](=O)[O-])ccc2N2CCNCC2)cc1	Autophagy HCS active (no result: PTEN del growth, HCT116 bCat-KO)
COc1cc(/C=C/c2nc3ccccc3c(=O)n2-c2cccc(O)c2)ccc1O	none (no result: PTEN del growth, L major viab, Autophagy HCS, HCT116 bCat-KO)
CCNC(=S)NCCC1=c2ccccc2=N/C1=C\c1c(O)n(C)c(=O)n(C)c1=O	none (no result: PTEN del growth, L major viab, Autophagy HCS, HCT116 bCat-KO)
C[C@H]1O[C@@H](O[C@H]2[C@@H](O)C[C@H](O[C@H]3[C@@H](O)C[C@H](O[C@H]4CC[C@@]5(C)[C@H](CC[C@@H]6[C@@H]5CC[C@]5(C)[C@@H](C7=CC(=O)OC7)CC[C@]65O)C4)O[C@@H]3C)O[C@@H]2C)C[C@H](O)[C@@H]1O	HCT116 bCat-KO 4.9
Cc1nn(-c2ccccc2)c2c1C(c1ccc3c(c1)OCO3)SCC(=O)N2 (stereo not drawn)	L major viab 99
Nc1ccccc1C(=O)OCCOc1ccccc1	none (no result: Autophagy HCS)
CC(C(=O)Nc1ccc(Br)cc1C(=O)c1ccccc1)N1CCCCC1 (stereo not drawn)	L major viab 100
CCN1CCN(c2cc(N3CCCC3)c(F)cc2[N+](=O)[O-])CC1	L major viab 71
Cn1cnc([N+](=O)[O-])c1Sc1ccc([N+](=O)[O-])cc1	L major viab 84 (no result: PTEN del growth, HCT116 bCat-KO)
O=C(CN1C2CCC1CC(O)(c1cccnc1)C2)Nc1ccc2c(c1)OCO2 (stereo not drawn)	L major viab 90
CCC(C)NC(=O)c1c(N)n(CC2CCCO2)c2nc3ccccc3nc12 (stereo not drawn)	L major viab 67
O=C1CC(c2ccccc2)CN1 (stereo not drawn)	none (no result: PTEN del growth, L major viab, Autophagy HCS, HCT116 bCat-KO)
CCN(CCNc1ccc([N+](=O)[O-])c2cccnc12)S(=O)(=O)c1ccc(Cl)cc1	L major viab 89
CCOC(=O)C1(CCc2ccccc2)CCN(C2CCSCC2)CC1	L major viab 88 (no result: PTEN del growth, HCT116 bCat-KO)
CC(NCc1ccc(Cl)cc1)C(O)c1ccccc1 (stereo not drawn)	L major viab 87
COc1ccc(C2=NCc3nnc(C)n3-c3ccc(Cl)cc32)cc1Cl	none
Cn1c(=O)c2c(ncn2CCCl)n(C)c1=O	none (no result: PTEN del growth, HCT116 bCat-KO)
C=CCn1c(O)c(C=Nc2ccc(N(CC)CC)cc2)c(=O)[nH]c1=O	none
OC(CCNCCc1c[nH]c2ccccc12)C(F)(F)Cl (stereo not drawn)	none (no result: PTEN del growth, HCT116 bCat-KO)
C[C@]12CCC(=O)C=C1CC[C@@H]1[C@@H]2C(=O)C[C@]2(C)C(=O)CC[C@@H]12	none
COP(=O)(OC)C(NS(=O)(=O)c1ccccc1)C(Cl)(Cl)Cl (stereo not drawn)	none (no result: PTEN del growth, HCT116 bCat-KO)
CC1(C)CC(=O)C(C=NCCN2CCN(C(=O)Cc3ccc(Cl)cc3)CC2)=C(O)C1	none
COc1ccc(C(=O)C2CCCN(Cc3ccsc3)C2)cc1OC (stereo not drawn)	L major viab 96 (no result: PTEN del growth, HCT116 bCat-KO)
O=[N+]([O-])c1ccc(N2CCCC2)cc1N/N=C1\CN2CCC1CC2	none
C[C@@H]1O[C@@H](O[C@H]2C[C@@H](O)[C@]3(CO)[C@H]4[C@H](O)C[C@]5(C)[C@@H](C6=CC(=O)OC6)CC[C@]5(O)[C@@H]4CC[C@]3(O)C2)[C@H](O)[C@H](O)[C@H]1O	HCT116 bCat-KO 5.7
CN1CCN(c2cc(N3CCCC3)c([N+](=O)[O-])cc2F)CC1	L major viab 99
CCC(C)NC(=O)c1c(N)n(Cc2ccc3c(c2)OCO3)c2nc3ccccc3nc12 (stereo not drawn)	PTEN del growth 1.4, L major viab 65, HCT116 bCat-KO 1.4
COc1ccc(C(O)c2cc(OC)ccc2OP(=O)(N(C)C)N(C)C)cc1 (stereo not drawn)	none
COc1cc(C(=O)Nc2ccc(Br)cc2C(=O)c2ccccc2)cc(OC)c1OC	none
Cc1cccc(N2CCc3c2nc2ccccc2c3N)c1	L major viab 94
CNCCc1c[nH]c2ccccc12	none (no result: PTEN del growth, HCT116 bCat-KO)
COc1cc(C2SCC(=O)Nc3c2c(C)nn3-c2ccccc2)cc(OC)c1OC (stereo not drawn)	L major viab 91
COc1ccc(C(O)c2ccccc2OP(=O)(N(C)C)N(C)C)cc1 (stereo not drawn)	L major viab 66
COc1ccc(CN2CCCC(C(=O)c3ccccc3SC)C2)cc1O (stereo not drawn)	L major viab 63 (no result: PTEN del growth, HCT116 bCat-KO)
CC(C)(C)n1cc(C(=O)c2ccccc2)cc1-c1ccccc1	none (no result: PTEN del growth, L major viab, Autophagy HCS, HCT116 bCat-KO)
Cc1nn(Cc2ccccc2)c(C)c1C(=O)O	none (no result: PTEN del growth, HCT116 bCat-KO)
CCCCSP1(=S)NCCCO1 (stereo not drawn)	none
CCN(CC)CC(O)c1ccc(C2CCCC2)cc1 (stereo not drawn)	L major viab 94
O=C1CN=C(c2ccc(Br)cc2)c2c(sc3c2CCCC3)N1CCN1CCCCC1	none (no result: PTEN del growth, HCT116 bCat-KO)
COc1ccc(C2=NCC(=O)N(CC(=O)NCc3ccco3)c3sc4c(c32)CCCC4)cc1	none
CC(NCc1ccc(Cl)cc1Cl)C(O)c1ccccc1 (stereo not drawn)	L major viab 64
CN(C)c1ccc(-[n+]2c(-c3ccccc3)cc(-c3ccccc3)cc2-c2ccccc2)cc1	L major viab 100 (no result: PTEN del growth, HCT116 bCat-KO)
O=C(c1ccc(Cl)cc1)C1CCCN(Cc2ccc3c(c2)OCCO3)C1 (stereo not drawn)	L major viab 92 (no result: PTEN del growth, HCT116 bCat-KO)
CCc1ccc(CNCCc2ccc(F)cc2)cc1	none
O=Cc1cn(Cc2ccccc2[N+](=O)[O-])c2ccccc12	L major viab 50
CCCCCCn1c(O)c(C=NC2CCN(Cc3ccccc3)CC2)c(=O)[nH]c1=O	L major viab 54
N=C(N)c1c(O)n(C2CCCCC2)c(=O)n(C2CCCCC2)c1=O	none
O=C(N/N=C/c1c(O)n(Cc2ccco2)c(=O)[nH]c1=O)c1ccccc1O	none (no result: PTEN del growth, L major viab, Autophagy HCS, HCT116 bCat-KO)
Cc1ccc(-c2nc3ccccc3c(=O)n2-c2nccs2)cc1	none
Cc1cc(Cl)ccc1OCCCC(=O)NCc1cccs1	L major viab 60
OC1/C(=C/c2ccccc2F)N2CCC1CC2 (stereo not drawn)	none (no result: PTEN del growth, HCT116 bCat-KO)
CC(=O)N1CCCSC1=Nc1ccccc1	L major viab 70 (no result: PTEN del growth, HCT116 bCat-KO)
CCOC(=O)C1(CCc2ccccc2)CCN(Cc2ccc3c(c2)OCCO3)CC1	L major viab 84 (no result: PTEN del growth, HCT116 bCat-KO)
CC1CN(C)C(C)(C)CC1(O)c1ccccc1 (stereo not drawn)	L major viab 57
CC(C)NS(=O)(=O)c1ccc(OCC(=O)N2CCN(C)CC2)cc1	none
Cc1ccsc1C(=O)C1CCCN(Cc2cccn2-c2ccccn2)C1 (stereo not drawn)	L major viab 61 (no result: PTEN del growth, HCT116 bCat-KO)
Oc1ccc(/C=N/NP(=S)(c2ccccc2)c2ccccc2)cc1	L major viab 90
C/C(=N\NC(N)=O)c1c(O)n(C)c(=O)n(C)c1=O	none (no result: PTEN del growth, HCT116 bCat-KO)
CC(NC1CCCCC1)C(O)C12CC3CC(CC(C3)C1)C2 (stereo not drawn)	none
Cc1ccc(-c2nn(Cc3ccccc3)cc2C=O)cc1	none
CC1=CC(=C2C(=O)NC(=S)NC2=O)C=C(C(F)(F)F)N1Cc1ccccc1	Autophagy HCS active (no result: PTEN del growth, HCT116 bCat-KO)
C=C[C@@H]1C[C@@]1(C)[C@@H](NP(=O)(c1ccccc1)c1ccccc1)c1ccccc1	none
O=C(c1cccc(Cl)c1)C1CCCN(Cc2ccon2)C1 (stereo not drawn)	none (no result: PTEN del growth, HCT116 bCat-KO)
